This note sets out measurements from ChEMBL document CHEMBL3826928, “Incorporation of Phosphonate into Benzonaphthyridine Toll-like Receptor 7 Agonists for Adsorption to Aluminum Hydroxide” (J Med Chem, 2016).

Data set [1] addresses T1, Toll-like receptor 7 (Homo sapiens) (UniProt Q9NYK1).
T1 sequence (whole entry): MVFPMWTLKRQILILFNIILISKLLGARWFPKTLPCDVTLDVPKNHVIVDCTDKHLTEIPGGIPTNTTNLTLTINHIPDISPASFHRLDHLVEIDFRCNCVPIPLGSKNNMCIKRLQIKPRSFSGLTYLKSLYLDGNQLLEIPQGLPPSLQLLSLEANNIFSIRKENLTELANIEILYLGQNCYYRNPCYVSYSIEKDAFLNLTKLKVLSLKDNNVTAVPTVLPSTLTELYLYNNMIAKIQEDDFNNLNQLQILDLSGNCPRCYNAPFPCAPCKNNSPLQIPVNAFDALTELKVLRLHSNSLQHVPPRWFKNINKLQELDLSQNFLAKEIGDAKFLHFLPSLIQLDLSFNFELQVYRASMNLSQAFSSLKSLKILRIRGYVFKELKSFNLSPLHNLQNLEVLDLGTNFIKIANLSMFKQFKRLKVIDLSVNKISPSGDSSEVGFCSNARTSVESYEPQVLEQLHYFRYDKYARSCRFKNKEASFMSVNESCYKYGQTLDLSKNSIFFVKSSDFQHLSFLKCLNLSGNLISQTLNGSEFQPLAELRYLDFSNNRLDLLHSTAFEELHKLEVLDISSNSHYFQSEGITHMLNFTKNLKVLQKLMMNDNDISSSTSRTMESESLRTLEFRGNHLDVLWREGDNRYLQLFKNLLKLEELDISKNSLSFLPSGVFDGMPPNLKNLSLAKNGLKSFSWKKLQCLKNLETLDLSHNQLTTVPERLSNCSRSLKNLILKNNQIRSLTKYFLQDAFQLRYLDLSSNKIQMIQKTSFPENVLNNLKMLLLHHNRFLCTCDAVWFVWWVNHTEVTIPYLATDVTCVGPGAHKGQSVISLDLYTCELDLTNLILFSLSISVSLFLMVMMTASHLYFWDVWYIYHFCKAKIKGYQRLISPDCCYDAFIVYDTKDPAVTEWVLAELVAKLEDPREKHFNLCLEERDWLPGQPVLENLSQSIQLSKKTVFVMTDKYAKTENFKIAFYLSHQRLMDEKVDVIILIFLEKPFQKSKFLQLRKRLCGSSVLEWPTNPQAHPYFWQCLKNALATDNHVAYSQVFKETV
As to the kind of experiment: Agonist activity at human TLR7 expressed in HEK293 cells incubated for 6 hrs by luciferase reporter gene assay relative to resiquimod. The format is cell-based. Put shortly:
(§1)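 HEK293 stably carrying NF-κB-firefly luciferase reporter plus human TLR7 (best resiquimod-responding clone), maintained under puromycin/blasticidin. 25 000 cells per well in DMEM with 3% FCS.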
For orientation: In a reporter assay the amount or activity of a reporter protein is the signal.

In data set [2] the target is T1, Toll-like receptor 7 (Homo sapiens). As to the kind of experiment: Agonist activity at TLR7 in human PBMC assessed as induction of IL-6 secretion in supernatant after 18 hrs relative to resiquimod. Type of data set: cell-based. The procedure, abridged:
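Isolated human PBMCs washed in PBS, resuspended in RPMI1640 with 10% heat-inactivated FBS, pyruvate, HEPES, at 1 × 10⁶ cells/mL. Compounds as in-situ sodium salts from 10 mM aqueous stocks, 3-fold 10-point dilutions from 30 μM.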

Data set [3] is described as follows: Adsorption on alum in pH 6.5 histidine buffer assessed as compound adsorbed at 1 mg/ml incubated for 1 hr by LC-MS analysis relative to control. Type of data set: physicochemical. The settings on record: pH 6.5, 1 h. Put shortly:
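Compound dissolved in endotoxin-free water, then combined with Alhydrogel alum suspension and 100 mM histidine pH 6.5 stock; final 1 mg/mL compound, 3 mg/mL alum in 10 mM histidine, gently agitated 1 h at room temperature. Aliquot centrifuged 13 000 rpm 10 min; supernatant analysed by LCMS against nonadsorbed reference to give unbound fraction, bound fraction derived indirectly.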

Data set [4] concerns the target T2, Toll-like receptor 8 (Homo sapiens) (UniProt Q9NR97).
T2 sequence (whole entry): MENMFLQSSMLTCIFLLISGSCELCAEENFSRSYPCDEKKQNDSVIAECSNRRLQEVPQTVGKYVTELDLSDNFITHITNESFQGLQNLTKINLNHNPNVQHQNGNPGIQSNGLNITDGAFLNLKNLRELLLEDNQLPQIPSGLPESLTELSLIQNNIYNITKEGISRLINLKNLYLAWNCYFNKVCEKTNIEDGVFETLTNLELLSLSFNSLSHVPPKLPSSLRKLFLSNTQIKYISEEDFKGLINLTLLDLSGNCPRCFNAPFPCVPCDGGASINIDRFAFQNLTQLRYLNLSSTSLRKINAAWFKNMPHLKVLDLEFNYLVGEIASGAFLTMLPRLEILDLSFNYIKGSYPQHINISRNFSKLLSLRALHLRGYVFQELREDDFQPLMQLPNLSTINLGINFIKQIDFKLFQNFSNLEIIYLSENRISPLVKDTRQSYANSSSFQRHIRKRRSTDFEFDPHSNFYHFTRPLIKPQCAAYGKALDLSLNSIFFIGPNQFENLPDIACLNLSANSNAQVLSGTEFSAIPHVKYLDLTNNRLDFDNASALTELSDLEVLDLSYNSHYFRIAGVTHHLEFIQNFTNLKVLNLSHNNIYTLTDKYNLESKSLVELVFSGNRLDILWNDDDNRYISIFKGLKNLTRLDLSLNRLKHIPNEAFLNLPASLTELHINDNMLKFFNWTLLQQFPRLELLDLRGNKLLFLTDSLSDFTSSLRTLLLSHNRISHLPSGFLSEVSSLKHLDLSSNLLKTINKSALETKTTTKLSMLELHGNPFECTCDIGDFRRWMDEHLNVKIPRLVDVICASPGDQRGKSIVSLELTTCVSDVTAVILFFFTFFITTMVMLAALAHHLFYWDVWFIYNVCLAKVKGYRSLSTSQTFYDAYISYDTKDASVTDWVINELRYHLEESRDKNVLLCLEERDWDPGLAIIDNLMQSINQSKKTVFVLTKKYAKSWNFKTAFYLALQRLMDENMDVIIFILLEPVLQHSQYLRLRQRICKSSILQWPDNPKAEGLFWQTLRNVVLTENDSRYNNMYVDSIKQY
As to the kind of experiment: Agonist activity at human TLR8 expressed in HEK293 cells up to 30 uM incubated for 6 hrs by luciferase reporter gene assay relative to resiquimod. The format is cell-based.

In the next data set the target is T3, Toll-like receptor 7 (Homo sapiens, UniProt Q9NYK1).
T3 sequence (Q9NYK1 whole entry): T1 sequence (whole entry)
As to the kind of experiment: Agonist activity at human TLR7 expressed in HEK293 cells incubated for 6 hrs by luciferase reporter gene assay. Type of data set: cell-based. The procedure, abridged: as §1

Data set [5] in a line: Aqueous solubility of compound in pH 1.5 to 10 solution by potentiometric titration method. The format is physicochemical. The settings on record: buffer. The procedure, abridged:
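About 2 mg solid titrated potentiometrically from pH 10 to pH 1.5 on Sirius T3 after pKa determination with MeOH cosolvent; intrinsic solubility calculated from pKa shift on precipitation (Noyes−Whitney), solubility−pH profile extrapolated by Henderson−Hasselbalch.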

A further data set relates to Serum. As to the kind of experiment: Drug level in Balb/c mouse serum at 100 ug, im measured at 24 hrs post dose. The format is ADME, organism-based. The settings on record: in vivo. The procedure, abridged:
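Female BALB/c mice (6−8 weeks, 3 per group) given 100 μg intramuscularly, with or without alum, 50 μL in each hind leg. Serum from retro-orbital bleeds at time points; protein precipitation, reverse-phase LC and ESI+ MRM mass spectrometry. Injected muscle drug level measured at 24 h.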

Data set [6] is described as follows: Aqueous solubility of compound in pH 6.5 to 7.2 solution incubated for 24 hrs by saturated shake flask method. The settings on record: buffer, pH 6.5, 24 h. The format is physicochemical.

The EC50 is the concentration giving half of the maximal effect. A lower EC50 goes with greater potency. Turning to `Cc1cc(OCCOCCOCCC(F)(F)P(=O)(O)O)ccc1CCc1cnc2c(N)nc3cc(CCC(=O)O)ccc3c2c1`, the results for the %max in data set [1] and in data set [2] were 100% and 35%, respectively. The Activity is 97% in data set [3] and under 5% in data set [4]. In addition, the EC50 at Toll-like receptor 7 was 0.039 µM.

Regarding `Cc1ccc2c(c1)nc(N)c1ncc(CCc3ccc(OCCOCCOCCC(F)(F)P(=O)(O)O)cc3C)cc12`, the values for the %max in data set [1] and in data set [2] were 95% and 36%, respectively. Moreover, the solubility result in data set [5] is “soluble”. Also, the values for the Activity in data set [3] and in data set [4] were 98% and under 5%, respectively. Moreover, the Drug uptake entry in the data set with Serum was “Active”. The same compound gave an EC50 at Toll-like receptor 7 of 1.2 µM.

Consider `Cc1ccc2c(c1)nc(N)c1ncc(CCc3ccc(OCCCP(=O)(O)O)cc3C)cc12`, for which the results for the Activity result in data set [3] and in data set [4] were “ND(Insoluble)” and under 5%, respectively. Also, the solubility result in data set [6] is on record as “Insoluble”. The compound also came in with an EC50 at Toll-like receptor 7 of 0.23 µM.

Turning to `Cc1cc(OCCCC(F)(F)P(=O)(O)O)ccc1CCc1cnc2c(N)nc3cc(CCC(=O)O)ccc3c2c1`, the %max was determined as 95% in data set [1] and 35% in data set [2]. In addition, the values for the Activity in data set [3] and in data set [4] were 95% and under 5%, respectively. Besides, the response at Toll-like receptor 7 was half-maximal at 0.24 µM (EC50).

`Cc1cc(OCCOCCOCCP(=O)(O)O)ccc1CCc1cnc2c(N)nc3cc(CCC(=O)O)ccc3c2c1`: the %max in data set [1] was determined as 110%; in data set [2], 58%. The solubility result in data set [5] is “soluble”. For the same compound, the Activity is 97% in data set [3] and under 5% in data set [4]. Besides, the EC50 at Toll-like receptor 7 came to 0.35 µM.
